# Screening data: PubChem BioAssay, several laboratories
# LMPTP block: LMPTP (human) inhibition | inhibition, % at 20 µM | P24666 | recombinant LMPTP-A, OMFP fluorogenic substrate, fluorescence intensity | 0.22% of 360,000 active;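 active = compounds that cut the enzyme signal by at least half of the control window in the single-dose screen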;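 also: plate controls were DMSO wells with enzyme plus substrate for no effect and substrate without enzyme for full effect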
# Target sequence (P24666 whole entry, looked up): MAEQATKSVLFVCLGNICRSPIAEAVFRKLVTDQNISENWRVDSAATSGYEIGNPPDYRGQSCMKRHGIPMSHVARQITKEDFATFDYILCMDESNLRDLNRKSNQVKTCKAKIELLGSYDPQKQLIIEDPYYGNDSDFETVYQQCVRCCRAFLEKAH
#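 Test system: LMPTP-A phosphatase enzyme; input: 0.625 nM LMPTP-A final; reagent: OMFP substrate, 400 µM final; compound dosing: 20 µM single dose, 3% DMSO; incubation: 50 min dark incubation at room temperature; measured by: endpoint fluorescence intensity from OMFP dephosphorylation; measure: % inhibition relative to no-enzyme and uninhibited control wells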
# STEP block: blocks human striatal-enriched tyrosine phosphatase | P54829 | recombinant STEP, OMFP fluorogenic substrate, fluorescence | AID 588621 | 0.25% of 360,000 active | inhibition, % at 20 µM;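 active = inhibition at 20 µM, scaled per plate between control wells, above about 37%, limit read from the data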;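 also: 0% = DMSO with enzyme and substrate and 100% = substrate only without enzyme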
#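 System: isolated STEP enzyme; schedule: 20 min enzyme reaction at room temperature, protected from light; medium: Bis-Tris buffer pH 6.0, 2.5 mM DTT, 0.005% Tween 20; signal: fluorescence, 480/540 nm; dosing: single compound dose of 20 µM, 1% DMSO final; also added: OMFP substrate, 25 µM final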
# Casp6 inh: inhibitors of human caspase-6; P55212; purified caspase-6, Z-VEID-R110 cleavage fluorescence; inhibition, % at 12.5 µM; 0.53% of 350,000 active; AID 686996;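 active = mean inhibition across replicates at least about 35%, with every replicate also reaching that limit, limit read from the data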;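 also: 0% = median of neutral control wells and 100% = no fluorescence left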
# DNMT1 block: blocks human DNA methyltransferase DNMT1; AID 588458; 0.83% of 360,000 active; inhibition (reported as % activation of signal), % at 10 µM; DNMT1 molecular beacon, Hinp1I cleavage, fluorescence; P26358; in the data active = inhibition above about 50%
# SUMO1-SIM PPI: alters human SUMO1 binding to SIM partners. P63165. SUMO1 binding to a labelled peptide, TR-FRET, 1 h. 0.33% of 360,000 active. inhibition, % at 20 µM. AID 602429; in the data active = inhibition above about 37%
# Target sequence (P63165 whole entry, looked up): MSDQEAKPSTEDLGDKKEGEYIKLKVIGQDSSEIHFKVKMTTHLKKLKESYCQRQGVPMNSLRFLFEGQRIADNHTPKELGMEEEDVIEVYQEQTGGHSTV
# Scp1 inh: blocks human Scp-1 phosphatase activity | inhibition, % at 20 µM | 0.88% of 340,000 active | AID 493091 | Q9GZU7 | Recombinant Scp1, phosphopeptide, malachite green phosphate absorbance;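 active = inhibition above about 50% at 20 µM, limit read from the data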;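 also: plate controls were DMSO wells with enzyme for no effect and wells lacking enzyme for full effect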
# Target sequence (Q9GZU7 76-261 limits assumed): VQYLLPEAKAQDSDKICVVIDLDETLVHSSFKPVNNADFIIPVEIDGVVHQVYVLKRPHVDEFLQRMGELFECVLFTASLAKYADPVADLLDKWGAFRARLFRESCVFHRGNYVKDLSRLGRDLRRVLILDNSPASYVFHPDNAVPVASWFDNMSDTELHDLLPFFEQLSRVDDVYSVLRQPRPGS
#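 Assay system: SCP-1 catalytic fragment, aa 76-261 | Buffer or medium: Tris acetate buffer pH 5.5 with MgCl2 and Tween-20 | Compound: One concentration, 20 µM, with 1.0% DMSO | Also added: Phospho 17-mer peptide substrate | Signal: Absorbance at 630 nm | Incubation: 45 min enzyme reaction at room temperature | Measure: % inhibition of SCP-1 phosphate liberation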
# * = called active by the depositor; . = not tested or not shown; + = active, no number. This is a sample that favours compounds with a hit; in the whole collection about 1.7% have one here.
SMILES,LMPTP block,STEP block,Casp6 inh,DNMT1 block,SUMO1-SIM PPI,Scp1 inh
O=C1CCCN1CCCNc1nc(NCc2ccccc2)nc2ccsc12,67.5*,-0.4,1.2,6.8,2.4,.
COc1ccc(Nc2nc(-c3ccc4c(c3)NC(=O)CO4)cs2)cc1,54.0*,0.2,-1.2,-26.3,-4.3,0.7
O=C1c2nc3cc(-c4ccco4)[nH]n3c(=O)c2CN1Cc1ccccc1,6.3,10.8,71.2*,37.5,16.7,43.8
NNC(=O)c1cc(O)c(O)c(O)c1,13.0,-0.4,77.0*,10.5,12.7,34.1
O=C(N/N=C\c1ccc([N+](=O)[O-])o1)c1cncc(Br)c1,0.2,0.2,39.0*,-7.8,-6.9,0.3
O=C1c2nc3ccccn3c2C(=O)N1Cc1ccccc1,0.5,1.6,1.0,-11.4,39.4*,-2.7
Cc1csc(NC(=O)COCC(=O)O)c1-c1nc2ccccc2s1,0.9,7.5,4.4,6.4,10.2,32.9
CCOc1cccc(CNc2ccc(O)cc2)c1OCc1ccc(Cl)cc1,12.4,-3.5,.,-30.3,27.0,0.0
COc1ccc(Cl)cc1S(=O)(=O)N1CCC(C(=O)NCC2CCCO2)CC1 (stereo unspecified),0.0,1.4,-0.8,1.8,-3.7,-10.2
O=C(COC(=O)c1ccc([N+](=O)[O-])o1)NC1CCCCC1,-0.7,3.5,35.8*,-4.8,-26.8,-0.1
C=CC(=O)N1C/C(=C/c2ccc(F)cc2)C(=O)/C(=C\c2ccc(F)cc2)C1,7.2,24.5,77.7*,92.9*,75.7*,84.7*
COc1cc(/C=N/NC(=O)c2cc(O)cc(O)c2)ccc1OC(=O)c1ccccc1,13.3,67.0*,33.9,76.8*,33.6,62.1*
CC(C)(C)NC(=O)c1sccc1C(=O)O,-0.1,11.7,.,4.5,-3.3,-3.8
CCCc1nc(C)cc(N2CCN(c3ccccc3)CC2)n1,0.4,-1.3,3.0,1.8,-5.8,-4.5
O=C(COC(=O)c1ccc([N+](=O)[O-])o1)NC1CCS(=O)(=O)C1 (stereo unspecified),-0.8,-1.2,48.6*,-12.8,-3.1,0.0
C[C@@H]1CN([C@@H](C)CO)C(=O)Cc2cc(N(C)C)ccc2O[C@@H]1CN(C)Cc1ccccc1,.,.,35.0*,.,.,.
COc1ccc2nc(NC(=O)c3ccc(-n4nc(C)cc4C)cc3)sc2c1,-2.6,3.6,.,-0.7,-1.7,-1.6
COc1ccc(NC(=O)C(F)(OC)C(F)(F)F)c(OC)c1 (stereo unspecified),-0.1,-2.0,54.8*,-6.5,-0.1,-2.7
COc1ccc(C2CC(=O)c3cc(OC)ccc3O2)cc1 (stereo unspecified),1.1,-3.8,-1.3,-2.2,-27.1,-10.5
COc1ccc(CNC(=O)c2nnn(Cc3ccc(OC)cc3)c2N)cc1,0.0,0.2,-1.5,0.3,7.4,-8.0
CCCN(Cc1nnc(-c2cccs2)o1)C(=O)CN1C(=O)NC2(CCCCC2)C1=O,-1.0,-0.7,2.5,-0.5,-1.3,2.2
COc1ccc2cc(C(=O)C3CCCN(Cc4cnc(C)s4)C3)ccc2c1 (stereo unspecified),2.0,3.7,2.1,-3.0,-13.3,2.9
CN(Cc1ccccc1)C(=O)c1ccc(Cl)c([N+](=O)[O-])c1,-0.8,-2.4,0.5,3.5,-14.3,-5.2
O=C(O)c1cccc2c1C(=O)c1cc([N+](=O)[O-])cc([N+](=O)[O-])c1-2,0.6,-2.2,7.1,10.8,0.3,.
O=C1COc2ccc(C(=O)COC(=O)c3ccc(S(=O)(=O)C(F)F)cc3)cc2N1,3.0,-2.6,-5.9,1.4,-4.8,-6.9
SMILES,LMPTP block,STEP block,Casp6 inh,DNMT1 block,SUMO1-SIM PPI,Scp1 inh
c1ccc(-c2cc(NCCN3CCCCC3)c3ccccc3n2)cc1,90.3*,-4.3,.,43.6,-10.3,1.4
O=c1[nH]c(/C=C\c2cccc(O)c2)nc(O)c1[N+](=O)[O-],-1.2,4.4,8.5,6.5,-3.0,-3.7
Cc1ccc2[nH]c(=O)c(C(c3nnnn3C(C)(C)C)N(Cc3ccco3)CC3CCCO3)cc2c1 (stereo unspecified),-0.5,0.8,.,-2.6,-4.0,-4.0
COc1ccc2nc(NC(=O)c3ccc(F)cc3)sc2c1,-2.5,-1.0,-3.3,10.2,-2.1,-5.7
CN(C)S(=O)(=O)c1cc(NC(=O)c2cc(=O)c3ccccc3o2)ccc1Cl,0.8,0.3,5.5,-2.8,-15.0,-8.1
CC1OC(CC(=O)O)CC2=C1C(=O)c1c(O)cccc1C2=O (stereo unspecified),17.2,26.1,93.3*,30.5,-6.0,7.1
N=c1c2c3c(sc2nc2n1CCCCC2)CCCCC3,0.2,42.0*,.,4.0,3.9,-2.0
CC1CCCCC1NC(=O)COC(=O)c1ccc([N+](=O)[O-])o1 (stereo unspecified),-0.8,-0.8,48.1*,-7.7,-21.6,1.2
O=C(O)c1cc(C(=O)O)cc(-c2ccc(/C=c3/sc4nc5ccccc5n4c3=O)o2)c1,.,.,.,.,.,69.7*
O=C(CCN1CCCCC1)c1ccccc1,-0.8,-2.5,-8.2,5.5,-0.1,-6.2
O=C(CCc1nnc2ccc(NCc3ccc(F)cc3)nn12)NC1CCCC1,-1.3,-0.3,0.7,-1.2,1.9,-7.5
COc1cc(Cl)c(C)cc1NC(=O)CSc1ccc(NC(C)=O)cc1,-0.6,-1.2,1.7,-8.6,2.6,-7.4
CCCCNc1nc(NCc2ccccc2)nc2ccccc12,7.4,.,44.4*,.,-50.5,.
CN(C)CCN1C(=O)c2cccc3cc([N+](=O)[O-])cc(c23)C1=O,3.5,0.0,1.9,69.1*,1.5,4.7
CCOC(=O)c1cc(-c2ccccc2)n(CCC(=O)NC(C)CC)c1C (stereo unspecified),0.0,-1.8,.,-1.5,-0.7,-2.2
COc1ccc(Cl)cc1NC(=O)C/C(C)=N/NC(=O)COc1ccc(C)cc1,0.9,-1.5,0.6,-6.0,-2.7,-4.7
COc1cccc(CNC(=O)Cn2cccc2)c1,-0.8,-3.0,.,0.8,-2.3,5.5
Cc1ccc(NC(=O)CCS(=O)(=O)c2cc3[nH]c(=O)c(=O)[nH]c3cc2C)cc1,-0.6,-0.1,36.6*,5.2,1.1,0.6
O=c1c2cc(Cl)ccc2nc(-c2ccc([N+](=O)[O-])cc2)n1O,3.1,4.7,0.2,0.9,-17.6,-3.2
CNC(=O)C[C@H]1CC[C@H]2[C@@H](COc3ccc(NC(=O)Nc4ccc(F)cc4)cc3C(=O)N2C)O1,.,.,-0.7,.,.,.
O=c1c2cc(Br)ccc2nc(-c2ccc(Cl)cc2)n1O,50.9*,95.5*,-0.3,0.0,0.8,65.5*
Cc1noc(C)c1S(=O)(=O)Nc1ccc2c(c1)C(=O)N([C@H](C)CO)C[C@@H](C)[C@H](CN(C)C(=O)Cc1ccccc1)OCCCC[C@@H](C)O2,.,.,-2.2,.,.,.
CCN(CC)CCCN=C1N[C@@H](c2cccc(F)c2)C(C(=O)OC)=C(C)N1Cc1ccccc1,-1.8,2.0,-14.7,-1.2,-3.8,102.6*
